From ChEMBL document CHEMBL1828552, “Synthesis and studies of novel 2-(4-cyano-3-trifluoromethylphenyl amino)-4-(quinoline-4-yloxy)-6-(piperazinyl/piperidinyl)-s-triazines as potential antimicrobial, antimycobacterial and anticancer agents” (2011)
Converted amounts (≈) assume the structure as drawn.

Tests used:
[1] = test system: Salmonella typhi; test: Antibacterial activity against 10^5 CFU/mL Salmonella typhi MTCC 733 after 24 hrs by agar streak dilution method; format: functional, Salmonella enterica subsp. enterica serovar Typhi; conditions: Salmonella enterica, MTCC 733, 24 h
[2] = test system: Aspergillus clavatus; test: Antifungal activity against 10^5 CFU/mL Aspergillus clavatus MTCC 1323 after 48 hrs by disc diffusion technique; format: functional
[3] = test system: Bacillus cereus; test: Antibacterial activity against 10^5 CFU/mL Bacillus cereus MTCC 619 after 24 hrs by agar streak dilution method; format: functional; conditions: MTCC 619, 24 h
Method in brief: (§1)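 Agar streak dilution. Stock 100 µg/mL in DMSO; graded amounts were mixed into molten nutrient agar and poured at 4–5 mm depth. Plates carried serial dilutions over […]. About 10⁵ CFU/mL of each bacterium was applied, and plates were incubated at 37 ± 1 °C for 24 h. MIC was read from the dilution series.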

[4] = test system: Aspergillus fumigatus; test: Antifungal activity against 10^5 CFU/mL Aspergillus fumigatus MTCC 343 after 48 hrs by agar streak dilution method; format: functional; conditions: MTCC 343, 48 h
Method in brief: (§2)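 Agar streak dilution for fungi. Stock 100 µg/mL in DMSO; graded amounts were mixed into molten Sabouraud dextrose agar and poured at 4–5 mm depth. Serial dilutions ran over […]. About 10⁵ CFU/mL inoculum was applied, with incubation at 37 ± 1 °C for 48 h. MIC was read from the dilution series.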

[5] = test system: Shigella flexneri; test: Antibacterial activity against 10^5 CFU/mL Shigella flexneri MTCC 1457 after 24 hrs by agar streak dilution method; format: functional; conditions: MTCC 1457, 24 h; method in brief: as §1
[6] = test system: Aspergillus fumigatus; test: Antifungal activity against 10^5 CFU/mL Aspergillus fumigatus MTCC 343 after 48 hrs by disc diffusion technique; format: functional
[7] = test system: Pseudomonas aeruginosa; test: Antibacterial activity against 10^5 CFU/mL Pseudomonas aeruginosa MTCC 741 after 24 hrs by agar streak dilution method; format: functional; conditions: MTCC 741, 24 h; method in brief: as §1
[8] = test system: Aspergillus niger; test: Antifungal activity against 10^5 CFU/mL Aspergillus niger MTCC 282 after 48 hrs by disc diffusion technique; format: functional
[9] = test system: Pseudomonas aeruginosa; test: Antibacterial activity against 10^5 CFU/mL Pseudomonas aeruginosa MTCC 741 after 24 hrs by disc diffusion technique; format: functional
Method in brief: (§3)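 Disc diffusion on Mueller–Hinton agar poured 5 mm deep. The surface was swabbed with a 10⁵ CFU/mL […] suspension. Filter-paper discs 6.25 mm in diameter were soaked in compound in DMSO and placed on the agar. Plates were incubated 24 h at 37 ± 1 °C, and the inhibition zone was measured in mm. A DMSO disc served as blank.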

[10] = test system: Proteus vulgaris; test: Antibacterial activity against 10^5 CFU/mL Proteus vulgaris MTCC 1771 after 24 hrs by agar streak dilution method; format: functional; conditions: MTCC 1771, 24 h; method in brief: as §1
[11] = test system: Klebsiella pneumoniae; test: Antibacterial activity against 10^5 CFU/mL Klebsiella pneumoniae MTCC 109 after 24 hrs by agar streak dilution method; format: functional; conditions: MTCC 109, 24 h; method in brief: as §1
[12] = test system: Escherichia coli; test: Antibacterial activity against 10^5 CFU/mL Escherichia coli MTCC 739 after 24 hrs by disc diffusion technique; format: functional; method in brief: as §3
[13] = test system: Staphylococcus aureus; test: Antibacterial activity against 10^5 CFU/mL Staphylococcus aureus MTCC 96 after 24 hrs by agar streak dilution method; format: functional; conditions: MTCC 96, 24 h; method in brief: as §1
[14] = test system: Candida albicans; test: Antifungal activity against 10^5 CFU/mL Candida albicans MTCC 183 after 48 hrs by agar streak dilution method; format: functional; conditions: MTCC 183, 48 h; method in brief: as §2
[15] = test system: Aspergillus niger; test: Antifungal activity against 10^5 CFU/mL Aspergillus niger MTCC 282 after 48 hrs by agar streak dilution method; format: functional; conditions: MTCC 282, 48 h; method in brief: as §2
[16] = test system: Aspergillus clavatus; test: Antifungal activity against 10^5 CFU/mL Aspergillus clavatus MTCC 1323 after 48 hrs by agar streak dilution method; format: functional; conditions: MTCC 1323, 48 h; method in brief: as §2
[17] = test system: DU-145; test: Cytotoxicity against […] human DU145 cells after 48 hrs by SRB assay; format: functional; conditions: DU-145, 48 h
Method in brief: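 SRB assay in DU-145 cells grown in RPMI 1640 with 10% FBS and 2 mM L-glutamine. Cells were plated and held 24 h before addition of four 10-fold concentrations. After 48 h, cells were TCA-fixed, stained with 0.4% SRB and read at 540 nm. GI50, TGI and LC50 were derived against time-zero and control wells; each value is the mean of three experiments.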

[18] = test system: Salmonella typhi; test: Antibacterial activity against 10^5 CFU/mL Salmonella typhi MTCC 733 after 24 hrs by disc diffusion technique; format: functional, Salmonella enterica subsp. enterica serovar Typhi
Method in brief: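 Disc diffusion. Mueller-Hinton agar autoclaved 120 °C 30 min, poured 5 mm deep. Surface swabbed with 10⁵ CFU/mL suspension […]. 6.25 mm filter-paper discs soaked in compound in DMSO; DMSO-only disc as blank. Incubated 37 ± 1 °C, 24 h for bacteria or 48 h for fungi. Ciprofloxacin and ketoconazole discs as reference drugs. Inhibition zone measured in mm.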

[19] = test system: Shigella flexneri; test: Antibacterial activity against 10^5 CFU/mL Shigella flexneri MTCC 1457 after 24 hrs by disc diffusion technique; format: functional; method in brief: as §3
[20] = test system: Candida albicans; test: Antifungal activity against 10^5 CFU/mL Candida albicans MTCC 183 after 48 hrs by disc diffusion technique; format: functional
[21] = test system: Escherichia coli; test: Antibacterial activity against 10^5 CFU/mL Escherichia coli MTCC 739 after 24 hrs by agar streak dilution method; format: functional; conditions: MTCC 739, 24 h; method in brief: as §1
[22] = test system: Bacillus cereus; test: Antibacterial activity against 10^5 CFU/mL Bacillus cereus MTCC 619 after 24 hrs by disc diffusion technique; format: functional; method in brief: as §3
[23] = test system: Klebsiella pneumoniae; test: Antibacterial activity against 10^5 CFU/mL Klebsiella pneumoniae MTCC 109 after 24 hrs by disc diffusion technique; format: functional; method in brief: as §3
[24] = test system: Proteus vulgaris; test: Antibacterial activity against 10^5 CFU/mL Proteus vulgaris MTCC 1771 after 24 hrs by disc diffusion technique; format: functional; method in brief: as §3
[25] = test system: Staphylococcus aureus; test: Antibacterial activity against 10^5 CFU/mL Staphylococcus aureus MTCC 96 after 24 hrs by disc diffusion technique; format: functional; method in brief: as §3

Row | SMILES | MIC [1] [µg/mL] | inhibition zone (IZ) [2] [mm] | MIC [3] [µg/mL] | MIC [4] [µg/mL] | MIC [5] [µg/mL] | inhibition zone (IZ) [6] [mm] | MIC [7] [µg/mL] | inhibition zone (IZ) [8] [mm] | inhibition zone (IZ) [9] [mm] | MIC [10] [µg/mL] | MIC [11] [µg/mL] | inhibition zone (IZ) [12] [mm] | MIC [13] [µg/mL] | MIC [14] [µg/mL] | MIC [15] [µg/mL] | MIC [16] [µg/mL] | GI50 [17] [µM] | LC50 (concentration giving 50% net cell kill relative to time zero) [17] [µM] | TGI [17] [µM] | inhibition zone (IZ) [18] [mm] | also measured
1 | N#Cc1ccc(Nc2nc(Oc3ccnc4ccccc34)nc(N3CCN(c4ncccn4)CC3)n2)cc1C(F)(F)F | 100 (≈ 175 µM) | 11 | 50 (≈ 87.6 µM) | 100 (≈ 175 µM) | 100 (≈ 175 µM) | 13 | 100 (≈ 175 µM) | 11 | 16 | 100 (≈ 175 µM) | 100 (≈ 175 µM) | 18 | 100 (≈ 175 µM) | 100 (≈ 175 µM) | 100 (≈ 175 µM) | 100 (≈ 175 µM) | 85.2 | > 100 | > 100 | 16 | inhibition zone (IZ) [19]: 17 mm; inhibition zone (IZ) [20]: 13 mm; MIC [21]: 100 µg/mL (≈ 175 µM); inhibition zone (IZ) [22]: 21 mm; inhibition zone (IZ) [23]: 17 mm; inhibition zone (IZ) [24]: 18 mm; inhibition zone (IZ) [25]: 21 mm
2 | N#Cc1ccc(Nc2nc(Oc3ccnc4ccccc34)nc(N3CCN(Cc4ccccc4)CC3)n2)cc1C(F)(F)F | 100 (≈ 172 µM) | 12 | 100 (≈ 172 µM) | 100 (≈ 172 µM) | 100 (≈ 172 µM) | <10 | 100 (≈ 172 µM) | <10 | 15 | 100 (≈ 172 µM) | 100 (≈ 172 µM) | 14 | 100 (≈ 172 µM) | 100 (≈ 172 µM) | 100 (≈ 172 µM) | 100 (≈ 172 µM) | > 100 | > 100 | > 100 | 14 | inhibition zone (IZ) [19]: 11 mm; inhibition zone (IZ) [20]: <10 mm; MIC [21]: 100 µg/mL (≈ 172 µM); inhibition zone (IZ) [22]: 22 mm; inhibition zone (IZ) [23]: <10 mm; inhibition zone (IZ) [24]: 16 mm; inhibition zone (IZ) [25]: 22 mm
3 | N#Cc1ccc(Nc2nc(Oc3ccnc4ccccc34)nc(N3CCC(Cc4ccccc4)CC3)n2)cc1C(F)(F)F | 100 (≈ 172 µM) | 14 | 50 (≈ 86 µM) | 100 (≈ 172 µM) | 100 (≈ 172 µM) | <10 | 100 (≈ 172 µM) | <10 | 19 | 100 (≈ 172 µM) | 100 (≈ 172 µM) | 14 | 100 (≈ 172 µM) | 100 (≈ 172 µM) | 100 (≈ 172 µM) | 100 (≈ 172 µM) | > 100 | > 100 | > 100 | 16 | inhibition zone (IZ) [19]: 14 mm; inhibition zone (IZ) [20]: 15 mm; MIC [21]: 100 µg/mL (≈ 172 µM); inhibition zone (IZ) [22]: 22 mm; inhibition zone (IZ) [23]: 16 mm; inhibition zone (IZ) [24]: 17 mm; inhibition zone (IZ) [25]: 24 mm
4 | N#Cc1ccc(Nc2nc(Oc3ccnc4ccccc34)nc(N3CCN(C(c4ccccc4)c4ccccc4)CC3)n2)cc1C(F)(F)F | 100 (≈ 152 µM) | 16 | 25 (≈ 38 µM) | 100 (≈ 152 µM) | 100 (≈ 152 µM) | 20 | 100 (≈ 152 µM) | 14 | 19 | 100 (≈ 152 µM) | 100 (≈ 152 µM) | 19 | 50 (≈ 75.9 µM) | 100 (≈ 152 µM) | 100 (≈ 152 µM) | 100 (≈ 152 µM) | > 100 | > 100 | > 100 | 19 | inhibition zone (IZ) [19]: 21 mm; inhibition zone (IZ) [20]: 15 mm; MIC [21]: 100 µg/mL (≈ 152 µM); inhibition zone (IZ) [22]: 22 mm; inhibition zone (IZ) [23]: 17 mm; inhibition zone (IZ) [24]: 19 mm; inhibition zone (IZ) [25]: 21 mm
